This note sets out measurements from ChEMBL document CHEMBL1127444, “Aza-tricyclic substance P antagonists” (J Med Chem, 1994).

For orientation: ED50 means the midpoint of the dose-response relation. High values mean a need for a large dose, low ones an effect at a small dose. What is called IC50 is the concentration that gives 50% inhibition.

Sequence of Substance-P receptor (P25103 whole entry): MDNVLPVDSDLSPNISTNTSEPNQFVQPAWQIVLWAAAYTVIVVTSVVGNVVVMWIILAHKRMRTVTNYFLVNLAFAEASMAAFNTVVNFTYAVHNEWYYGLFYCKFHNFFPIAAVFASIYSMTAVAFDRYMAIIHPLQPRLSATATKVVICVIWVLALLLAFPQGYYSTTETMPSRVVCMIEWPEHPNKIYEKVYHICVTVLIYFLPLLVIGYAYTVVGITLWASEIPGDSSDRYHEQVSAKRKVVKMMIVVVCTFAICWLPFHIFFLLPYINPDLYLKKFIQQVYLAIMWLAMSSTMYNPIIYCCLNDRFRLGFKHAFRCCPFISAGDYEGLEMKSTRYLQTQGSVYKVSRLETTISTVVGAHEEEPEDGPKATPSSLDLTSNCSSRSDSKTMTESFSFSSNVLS

One assay is filed under the species Cavia porcellus. As to the kind of experiment: Inhibition of capsaicin-induced plasma extravasation in guinea pig ureter. Type of assay: functional. The method, boiled down: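 Male Hartley guinea pigs (300–400 g), fasted overnight, anaesthetised with pentobarbital 25 mg/kg. Compound given po 1 h before capsaicin, at four doses. Evans Blue 30 mg/kg iv, then 5 min later 30 μM capsaicin in 0.1% BSA Krebs bicarbonate, 10 mL per animal. Killed 10 min later. Ureter extracted in formamide at 60 °C for 24 h and OD read at 600 nm. ED50 with 95% confidence limits.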
Turning to `COc1ccccc1CNC1C2C3CCC2CN(C3)[C@H]1C(c1ccccc1)c1ccccc1` (stereo not given in full), the ED50 stood at 2.61 mg/kg. Regarding `COc1ccccc1CN[C@H]1C2CCN(CC2)[C@H]1C(c1ccccc1)c1ccccc1` [CP-96345], the ED50 was determined as 2.83 mg/kg. The ED50 values of the last two compounds are within 1.5-fold of each other. On the same count and under the same terms, in the case of `COc1ccccc1CN[C@H]1C2C3CCCC2CN(C3)[C@H]1C(c1ccccc1)c1ccccc1` it was 4.43 mg/kg; in that of `COc1ccccc1CNC1C2CC3CCC(C2)N3[C@H]1C(c1ccccc1)c1ccccc1` (stereo not given in full), 4.13 mg/kg.

A further assay addresses Substance-P receptor (Homo sapiens, UniProt P25103). As to the kind of experiment: Tested in vitro for the binding affinity towards NK1 receptor in human IM-9 cells using [125I]-labeled bolton-hunter substance P as ligand. The format is cell-based. The method, boiled down:
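IC50 from six-point concentration–response curves, each concentration in duplicate. Mean ± SEM of three separate experiments.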
In the case of `Clc1ccccc1CN[C@H]1C2C3CCCC2CN(C3)[C@H]1C(c1ccccc1)c1ccccc1`, the IC50 was determined as 39 nM.

In turn, `COc1ccccc1CNC1C2C3CCC2CN(C3)[C@H]1C(c1ccccc1)c1ccccc1` (stereo not given in full) yielded an IC50 of 2.4 nM. Against the preceding compound, the IC50 is about 16-fold lower. In the case of `FC(F)(F)c1ccccc1CNC1C2CC3CCCC(C2)N3[C@H]1C(c1ccccc1)c1ccccc1` (stereo not given in full), the IC50 was found to be 4400 nM. On the same count and under the same terms, in the case of `Clc1ccccc1CNC1C2CC3CCCC(C2)N3[C@H]1C(c1ccccc1)c1ccccc1` (stereo not given in full) it was 58 nM; in that of `c1ccc(CN[C@H]2C3C4CCCC3CN(C4)[C@H]2C(c2ccccc2)c2ccccc2)cc1`, 230 nM. Still for that read-out and setting: in the case of `COc1ccccc1CNC1C2CC3CCOC(C2)N3[C@H]1C(c1ccccc1)c1ccccc1` (stereo not given in full) it was 7.2 nM; in that of `c1ccc(CNC2C3CC4CCC(C3)N4[C@H]2C(c2ccccc2)c2ccccc2)cc1` (stereo not given in full), 68 nM; in that of `COc1ccccc1CNC1C2CC3CCCC2CN3[C@H]1C(c1ccccc1)c1ccccc1` (stereo not given in full), 1.9 nM.

`c1ccc(CNC2C3CC4CCCC(C3)N4[C@H]2C(c2ccccc2)c2ccccc2)cc1` (stereo not given in full) returned an IC50 of 170 nM. On the same count and under the same terms, in the case of `COc1ccccc1CNC1C2CC3CCC(C2)N3[C@H]1C(c1ccccc1)c1ccccc1` (stereo not given in full) it was 0.92 nM; in that of `Clc1ccccc1CNC1C2CC3CCC(C2)N3[C@H]1C(c1ccccc1)c1ccccc1` (stereo not given in full), 7.1 nM.
